Several values for one entry are separate records, joined by “and”; a condition that tells them apart may be missing. Equal values may be shown once.
System: U2OS
Experiment: Multiplex assay against U2OS
Type: toxicity, cell-based
Settings: human, number of replicates 2
Outline: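 Tubulin, mitochondrial-mass and membrane-permeability phenotypes are per cents of healthy-nucleus cells. Cells were gated by CellPathfinder machine learning into Hoechst high-intensity objects or normal cells, normal cells into healthy, pyknosed or fragmented nuclei, and pyknosed cells into mitotic or apoptotic. Before that, live cells stained at seeding with Hoechst33342, BioTracker Green Microtubule Cytoskeleton Dye, MitoTracker Red and Annexin V Alexa Fluor 680 were imaged on a CQ1 microscope at 37°C and 5% CO2 after compound addition.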

[1] = 12 h, 10 µM, compound concentration 10 uM
[2] = 24 h, 10 µM, compound concentration 10 uM
[3] = 48 h, 10 µM, compound concentration 10 uM
[4] = 12 h, 1 µM, compound concentration 1 uM
[5] = 24 h, 1 µM, compound concentration 1 uM
[6] = 48 h, 1 µM, compound concentration 1 uM

CN[C@@H]1C[C@H]2O[C@@](C)([C@@H]1OC)n1c3ccccc3c3c4c(c5c6ccccc6n2c5c31)C(=O)NC4 [STAUROSPORINE]
Population Apoptotic (%) [1]: 40% and 72% and 59% and 58% | Population Fragmented Nuclei (%) [1]: 50% and 34% and 30% | Population Hoechst High Intensity Objects (%) [1]: 3% and 0% | Population Membrane Permeable-Phenotype (%) [1]: 66% and 53% and 62% and 43% | Population Mitochondria Different-Phenotype (%) [1]: 66% and 53% and 51% and 68% | Population Mitotic Cells (%) [1]: 41% [middle of 4 runs] | Population Normal (%) [1]: 96% and 100% | Population Pyknosed Nuclei (%) [1]: 38% and 46% and 61% and 63% | Population Tubulin-Different-Phenotype (%) [1]: 73% [middle of 4 runs] | Population Apoptotic (%) [2]: 70% and 85% and 89% | Population Fragmented Nuclei (%) [2]: 45% and 26% and 27% and 40% | Population Healthy Nuclei (%) [2]: 5% and 3% and 4% and 8% | Population Hoechst High Intensity Objects (%) [2]: 0% and 1% | Population Mitochondria Different-Phenotype (%) [2]: 100% and 57% and 75% and 80% | Population Mitotic Cells (%) [2]: 30% and 14% and 10% | Population Normal (%) [2]: 100% and 98% | Population Pyknosed Nuclei (%) [2]: 50% and 70% and 68% | Population Tubulin-Different-Phenotype (%) [2]: 100% and 85% and 40% | Population Apoptotic (%) [3]: 86% and 87% and 88% and 91% | Population Healthy Nuclei (%) [3]: 6% and 5% and 4% | Population Hoechst High Intensity Objects (%) [3]: 0% | Population Membrane Permeable-Phenotype (%) [3]: 100% and 90% and 85% | Population Mitochondria Different-Phenotype (%) [3]: 100% and 60% and 71% | Population Mitotic Cells (%) [3]: 13% and 12% and 8% | Population Normal (%) [3]: 100% | Population Pyknosed Nuclei (%) [3]: 60% and 50% and 80% and 73% | Population Tubulin-Different-Phenotype (%) [3]: 100% and 85%

CN(C)CC#Cc1ccc2[nH]c3c(c2c1)-c1nc(N)ncc1CCC3
Population Apoptotic (%) [4]: 100% and 38% | Population Fragmented Nuclei (%) [4]: 30% and 13% | Population Healthy Nuclei (%) [4]: 61% and 68% | Population Hoechst High Intensity Objects (%) [4]: 3% and 0% | Population Membrane Permeable-Phenotype (%) [4]: 5% and 1% | Population Mitochondria Different-Phenotype (%) [4]: 2% and 1% | Population Normal (%) [4]: 96% and 99% | Population Pyknosed Nuclei (%) [4]: 7% and 17% | Population Tubulin-Different-Phenotype (%) [4]: 61% and 84% | Population Apoptotic (%) [1]: 50% and 17% | Population Healthy Nuclei (%) [1]: 33% and 56% | Population Hoechst High Intensity Objects (%) [1]: 0% | Population Membrane Permeable-Phenotype (%) [1]: 10% and 5% | Population Mitochondria Different-Phenotype (%) [1]: 0% and 4% | Population Mitotic Cells (%) [1]: 50% and 82% | Population Normal (%) [1]: 100% and 99% | Population Tubulin-Different-Phenotype (%) [1]: 20% and 47% | Population Apoptotic (%) [5]: 75% and 53% | Population Fragmented Nuclei (%) [5]: 30% and 17% | Population Healthy Nuclei (%) [5]: 57% and 58% | Population Hoechst High Intensity Objects (%) [5]: 1% and 0% | Population Membrane Permeable-Phenotype (%) [5]: 0% and 3% | Population Mitochondria Different-Phenotype (%) [5]: 0% and 1% | Population Mitotic Cells (%) [5]: 25% and 46% | Population Normal (%) [5]: 98% and 99% | Population Pyknosed Nuclei (%) [5]: 12% and 23% | Population Tubulin-Different-Phenotype (%) [5]: 58% and 82% | Population Apoptotic (%) [2]: 66% and 24% | Population Healthy Nuclei (%) [2]: 31% and 39% | Population Hoechst High Intensity Objects (%) [2]: 0% | Population Membrane Permeable-Phenotype (%) [2]: 27% and 15% | Population Mitochondria Different-Phenotype (%) [2]: 9% and 4% | Population Mitotic Cells (%) [2]: 33% and 75% | Population Normal (%) [2]: 100% and 99% | Population Tubulin-Different-Phenotype (%) [2]: 45% and 49% | Population Apoptotic (%) [6]: 45% and 69% | Population Fragmented Nuclei (%) [6]: 37% and 13% | Population Healthy Nuclei (%) [6]: 52% and 69% | Population Hoechst High Intensity Objects (%) [6]: 0% | Population Membrane Permeable-Phenotype (%) [6]: 7% and 3% | Population Mitochondria Different-Phenotype (%) [6]: 5% and 0% | Population Mitotic Cells (%) [6]: 54% and 30% | Population Normal (%) [6]: 99% and 100% | Population Pyknosed Nuclei (%) [6]: 11% and 17% | Population Tubulin-Different-Phenotype (%) [6]: 67% and 77% | Population Apoptotic (%) [3]: 50% | Population Healthy Nuclei (%) [3]: 19% and 48% | Population Hoechst High Intensity Objects (%) [3]: 0% | Population Membrane Permeable-Phenotype (%) [3]: 20% and 28% | Population Mitochondria Different-Phenotype (%) [3]: 0% and 2% | Population Mitotic Cells (%) [3]: 50% and 49% | Population Normal (%) [3]: 100% and 99% | Population Tubulin-Different-Phenotype (%) [3]: 20% and 45%

CNC(=O)c1c(F)cccc1Nc1nc(Nc2cc3c(cc2OC)CCN3C(=O)CN(C)C)nc2[nH]ccc12
Population Apoptotic (%) [4]: 57% and 62% | Population Healthy Nuclei (%) [4]: 60% and 80% | Population Hoechst High Intensity Objects (%) [4]: 0% | Population Membrane Permeable-Phenotype (%) [4]: 0% and 7% | Population Mitochondria Different-Phenotype (%) [4]: 0% and 8% | Population Mitotic Cells (%) [4]: 42% and 37% | Population Normal (%) [4]: 100% | Population Pyknosed Nuclei (%) [4]: 13% and 15% | Population Tubulin-Different-Phenotype (%) [4]: 80% and 46% | Population Apoptotic (%) [1]: 46% and 60% | Population Healthy Nuclei (%) [1]: 33% and 35% | Population Hoechst High Intensity Objects (%) [1]: 0% and 2% | Population Mitotic Cells (%) [1]: 53% and 39% | Population Normal (%) [1]: 100% and 97% | Population Tubulin-Different-Phenotype (%) [1]: 57% and 75% | Total Cell Count [1]: 815 and 281 | Population Apoptotic (%) [5]: 46% and 59% | Population Healthy Nuclei (%) [5]: 55% and 80% | Population Hoechst High Intensity Objects (%) [5]: 0% | Population Membrane Permeable-Phenotype (%) [5]: 0% and 3% | Population Mitochondria Different-Phenotype (%) [5]: 0% and 7% | Population Mitotic Cells (%) [5]: 53% and 40% | Population Normal (%) [5]: 100% | Population Pyknosed Nuclei (%) [5]: 25% and 15% | Population Tubulin-Different-Phenotype (%) [5]: 87% and 50% | Population Apoptotic (%) [2]: 72% and 83% | Population Healthy Nuclei (%) [2]: 32% and 23% | Population Hoechst High Intensity Objects (%) [2]: 0% and 1% | Population Mitotic Cells (%) [2]: 27% and 16% | Population Normal (%) [2]: 100% and 98% | Population Tubulin-Different-Phenotype (%) [2]: 62% and 78% | Population Apoptotic (%) [6]: 72% and 78% | Population Healthy Nuclei (%) [6]: 61% and 82% | Population Hoechst High Intensity Objects (%) [6]: 1% and 0% | Population Membrane Permeable-Phenotype (%) [6]: 2% and 4% | Population Mitochondria Different-Phenotype (%) [6]: 2% and 5% | Population Mitotic Cells (%) [6]: 27% and 22% | Population Normal (%) [6]: 98% and 100% | Population Pyknosed Nuclei (%) [6]: 23% and 14% | Population Tubulin-Different-Phenotype (%) [6]: 91% and 62% | Population Apoptotic (%) [3]: 95% and 94% | Population Hoechst High Intensity Objects (%) [3]: 0% and 1% | Population Mitotic Cells (%) [3]: 4% and 5% | Population Normal (%) [3]: 100% and 98% | Population Tubulin-Different-Phenotype (%) [3]: 64% and 80%

— ChEMBL document CHEMBL5303300, “EUbOPEN Chemogenomics Library - Multiplex” (2023)
